# Experimental data as given in ChEMBL document CHEMBL1139140, “Synthesis, antimycobacterial activity evaluation, and QSAR studies of chalcone derivatives” (2007).
# Experiments:
# [1] = system: Mycobacterium tuberculosis; assay: Antimicrobial activity against Mycobacterium tuberculosis H37Rv at 100 ug/ml assessed as reduction of relative light units; type: functional; design: scale not given: the % may be the effect or the level left
# Method in brief: (§1)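 Luciferase reporter phage assay on M. tuberculosis H37Rv. Bacteria (McFarland No.2 suspension) in G7H9, with or without compound, incubated 72 h at 37 °C; two drug-free controls per sample. Phage phAE129 with CaCl2 added, then 4 h at 37 °C. D-luciferin (0.3 mM, citrate pH 4.5) added; RLU read after 10 s integration, duplicate readings averaged. Percent RLU reduction versus control; repeated if control mean RLU <1000.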
# [2] = system: Mycobacterium tuberculosis; assay: Antimicrobial activity against Mycobacterium tuberculosis H37Rv at 50 ug/ml assessed as reduction of relative light units; type: functional; design: scale not given: the % may be the effect or the level left; method in brief: as §1
SMILES,Activity [1] [%],Activity [2] [%]
CN(C)c1ccc(/C=C/C(=O)c2ccccc2)cc1,70.18,70.02
COc1ccc(/C=C/C(=O)c2ccccc2)cc1 [4-METHOXY CHALCONE],65.08,58.75
CN(C)c1ccc(/C=C/C(=O)c2ccc(Cl)cc2Cl)cc1,33.8,31.55
CSc1ccc(/C=C/C(=O)c2ccccc2)cc1,66.51,46.29
CSc1ccc(/C=C/C(=O)c2ccccc2O)cc1,90.52,68.41
COc1ccc(/C=C/C(=O)c2cccc([N+](=O)[O-])c2)c(OC)c1,96.45,92.19
CSc1ccc(/C=C/C(=O)c2ccc(Cl)cc2)cc1,48.83,24.06
CSc1ccc(/C=C/C(=O)c2ccc(Br)cc2)cc1,21.87,0
COc1ccc(/C=C/C(=O)c2cccc(O)c2)cc1,99.04,98.9
COc1ccc(C(=O)/C=C/c2ccc(SC)cc2)cc1,17.38,7.36
CSc1ccc(/C=C/C(=O)c2ccc([N+](=O)[O-])cc2)cc1,48.06,30.95
CSc1ccc(/C=C/C(=O)c2cccc([N+](=O)[O-])c2)cc1,0,0
COc1ccc(/C=C/C(=O)c2ccc(Cl)cc2Cl)cc1OC,12.17,0
CSc1ccc(/C=C/C(=O)c2ccc(C)cc2)cc1,51.59,16.88
COc1ccccc1/C=C/C(=O)c1cccc([N+](=O)[O-])c1,97.94,84.16
CSc1ccc(/C=C/C(=O)c2cccc(O)c2)cc1,98.86,31.59
COc1ccc(/C=C/C(=O)c2cccc([N+](=O)[O-])c2)cc1OC,89.27,64.61
COc1ccccc1/C=C/C(=O)c1ccccc1,72.98,66.07
COc1cc(/C=C/C(=O)c2ccccc2)cc(OC)c1OC,63.9,43.16
COc1ccc(/C=C/C(=O)c2ccc(C)cc2)cc1,98.52,60.24
CSc1ccc(/C=C/C(=O)c2ccc(O)cc2)cc1,55.16,29.25
O=C(/C=C/c1ccccc1)c1ccccc1 [CHALCONE],50.64,41.93
CN(C)c1ccc(/C=C/C(=O)c2cccc([N+](=O)[O-])c2)cc1,96.22,90.06
COc1ccccc1/C=C/C(=O)c1ccc([N+](=O)[O-])cc1,98.15,94.3
CSc1ccc(/C=C/C(=O)c2ccc(Cl)cc2Cl)cc1,0,0
